Here are results for 26 molecules from ChEMBL document CHEMBL4732165, “Analogues of the Herbicide, N-Hydroxy-N-isopropyloxamate, Inhibit Mycobacterium tuberculosis Ketol-Acid Reductoisomerase and Their Prodrugs Are Promising Anti-TB Drug Leads” (J Med Chem, 2021).

What is called Ki is a dissociation constant, usually derived from enzyme kinetics or from competition with a known ligand. One may read the MIC90 as the lowest concentration that inhibits either 90% of growth or 90% of the strains tested, depending on the study.

≈ marks a conversion by molar mass, not a printed value. Some results are limits rather than exact numbers.

Data set [1] can be described thus: Inhibition of Mycobacterium tuberculosis KARI using 2-acetolactate as substrate preincubated for 30 mins in presence of Mg2+ and NADPH followed by substrate addition by Morrison's equation analysis. The procedure, abridged: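 0.27 μM MtKARI preincubated 30 min at 25 °C with inhibitor, 50 μM NADPH and 50 mM Mg²⁺ in 0.1 M Tris-HCl pH 8. Reaction started with 200 μM 2-acetolactate, and A340 decrease followed for 5 min. Compounds above 80% inhibition at 100 μM were retested at 1 nM−100 μM. Ki from Morrison equation fit.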

Data set [2] in a line: Inhibition of Slackia exigua KARI.
Data set [3] can be described thus: Selectivity ratio of IC50 for Mycobacterium tuberculosis KARI to IC50 for Slackia exigua KARI.
In data set [4] the test system is Mycobacterium tuberculosis. Description: Potency index, ratio of IC50 for IpOHA to IC50 for test compound for inhibition of Mycobacterium tuberculosis KARI using 2-acetolactate as substrate.
For data set [5], the system named is Mycobacterium tuberculosis. Description: Antimycobacterial activity against Mycobacterium tuberculosis H37Rv assessed as reduction in bacterial growth incubated for 5 days by resazurin dye based assay. The data set is classed as functional. To be noted: 120 h, time 5 day. A digest of the protocol:
(§1)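 REMA in defined minimal medium (KH2PO4, Na2HPO4, L-asparagine, ferric ammonium citrate, MgSO4, CaCl2, ZnSO4, 0.1% glycerol) at 37 °C. Compounds 2-fold serially diluted from 30 μM. Fluorescence (ex 530/em 590 nm) read 24 h after resazurin.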
In general terms: Alamar Blue is a resazurin reagent that responds to reducing activity.

The subject of data set [6] is Mycobacterium tuberculosis. The experiment in a line: Antimycobacterial activity against Mycobacterium tuberculosis H37Ra assessed as reduction in bacterial growth incubated for 5 days by resazurin dye based assay. The data set is classed as functional. The conditions noted are these: 120 h, time 5 day. The procedure, abridged:
as §1

A short description of data set [7]: Selectivity ratio of MIC for antimycobacterial activity against Mycobacterium tuberculosis H37Ra in presence of BCAA to MIC for antimycobacterial activity against Mycobacterium tuberculosis H37Ra in absence of BCAA. The format is functional.
Data set [8] concerns Mycobacterium tuberculosis. The experiment in a line: Antimycobacterial activity against Mycobacterium tuberculosis H37Rv assessed as reduction in bacterial growth incubated for 5 days in presence of BCAA by resazurin dye based assay. To be noted: 120 h, time 5 day. The format is functional. The procedure, abridged: (§2)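 REMA as for the unsupplemented assay, but with medium supplemented with 1 mM each of leucine, isoleucine and valine. Defined minimal medium at 37 °C. Log-phase inoculum at final OD 0.001 (H37Ra) or 0.003 (H37Rv). 2-fold dilutions from 30 μM. Resazurin fluorescence (530/590 nm) read after 24 h.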

Data set [9] is described as follows: Selectivity index, ratio of MIC for antimycobacterial activity against Mycobacterium tuberculosis H37Rv in presence of BCAA to MIC for antimycobacterial activity against Mycobacterium tuberculosis H37Rv in absence of BCAA. The format is functional.
The subject of data set [10] is Mycobacterium tuberculosis. Description: Antimycobacterial activity against Mycobacterium tuberculosis H37Ra assessed as reduction in bacterial growth incubated for 5 days in presence of BCAA by resazurin dye based assay. The format is functional. The conditions noted are these: 120 h, time 5 day. A digest of the protocol: as §2
Data set [11] relates to HEK293. Description: Cytotoxicity against human HEK293 cells up to 50 uM incubated for 24 to 48 hrs by MTT assay. The format is cell-based. To be noted: time 24-48 hrs. A digest of the protocol:
(§3)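 Cells grown to 80% confluency, RAW 264.7 and HEK293 in DMEM, SW620 in RPMI, each with 10% FBS and 1 mM nonessential amino acids. Seeded at 2×10⁵ (RAW 264.7), 5×10³ (HEK293) or 2×10³ (SW620) per well and held 24−48 h at 37 °C, 5% CO2. Twofold dilutions added at 1% DMSO final, then overnight incubation. MTT 3 h, DMSO solubilisation, A570.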
In general terms: Tetrazolium assays rely on reduction of a dye to a coloured formazan, in cell work by metabolically active cells.

Data set [12] has as its system SW-620. Description: Cytotoxicity against human SW-620 cells up to 50 uM incubated for 24 to 48 hrs by MTT assay. The data set is classed as cell-based. The conditions noted are these: time 24-48 hrs. A digest of the protocol: as §3
Data set [13] concerns RAW264.7. Description: Cytotoxicity against mouse RAW264.7 cells up to 100 uM incubated for 24 to 48 hrs by MTT assay. To be noted: time 24-48 hrs. The format is cell-based. A digest of the protocol:
as §3

Data set [14] can be described thus: Inhibition of Mycobacterium tuberculosis KARI expressed in Escherichia coli BL21 using 2-acetolactate as substrate in presence of NADPH by spectrophotometric analysis.
Data set [15] in a line: Inhibition of Escherichia coli KARI using acetolactate as substrate assessed as slow and tight binding by measuring initial inhibition constant in presence of NADPH by spectrophotometric analysis.
Data set [16] is described as follows: Inhibition of Escherichia coli KARI using acetolactate as substrate assessed as slow and tight binding by measuring steady-state inhibition constant in presence of NADPH by spectrophotometric analysis.

Regarding `O=C(O)C(=O)N(C1CCCCC1)C1CCCCC1`, the Ki in data set [1] is over 20000 nM.
Take `CCOC(=O)C(=O)N(O)C1CCCCC1`: the inhibition constant Ki in data set [1] came out at 1020 nM.
On to `O=C(O)C(=O)N(O)C1CCCCC1`, for which the results for the Ki in data set [2] and in data set [1] were 8.5 nM and 39.6 nM, respectively. The Ratio IC50 in data set [3] was found to be 25.
As to `CCN(CC)C(=O)C(=O)O`, the Ki in data set [1] is over 20000 nM.
With `CC(C)CC(C)N(O)C(=O)C(=O)O` (stereo not drawn), the Ki in data set [1] was 660 nM.
On the same count and under the same terms, in the case of `CCOC(=O)C(=O)N(O)C1CCCC1` it was 32.2 nM; in that of `CCOC(=O)C(=O)NCc1ccccc1`, over 20000 nM.
In the case of `CC(c1ccccc1)N(O)C(=O)C(=O)O` (stereo not drawn), the Ki is 193 nM in data set [2] and 97.7 nM in data set [1]. For the same molecule, the Ratio IC50 in data set [3] was found to be 2.
As to `CCOC(=O)C(=O)N(O)C(C)c1ccccc1` (stereo not drawn), the Ki in data set [1] came to 152 nM.
Consider `O=C(O)C(=O)N(O)C1CCCC1`, for which the Ki in [2] amounted to 8.5 nM; in [1], 19.7 nM. Further, the Ratio IC50 in data set [4] worked out at 5. Moreover, in [5], the MIC90 was 219 µM (≈ 37.9 µg/mL).
`CC(C)NC(=O)C(=O)O`: the Ki in [1] is over 20000 nM.
In the case of `CCCCCCCCCCCCCCCCCCOC(=O)C(=O)N(O)C1CCCC1`, in data set [6], the MIC90 was over 30 µM.
For `CCCCCCCCCCOC(=O)C(=O)N(O)C1CCCC1`, the Selectivity ratio in [7] was determined as 3; in data set [9] it was 6. For the same molecule, the MIC90 is 15.2 µM in [8], 15.3 µM in data set [10], 3.01 µM (≈ 0.943 µg/mL) in data set [6] and 2.45 µM (≈ 0.768 µg/mL) in data set [5]. Besides, the Activity entry in data set [11], in data set [12] and in data set [13] was “Non-Toxic” throughout.
For `CC(C)N(O)C(=O)C(=O)O`, the Ki in data set [14] turned out to be 97.7 nM; in data set [15] it was 160 nM; in data set [16], 0.09 nM.
Take `CCOC(=O)C(=O)N(O)C(C)CC(C)C` (stereo not drawn): the Ki in [1] is 2660 nM.
The same measure, in the same setting: in the case of `CCOC(=O)C(=O)N(C1CCCCC1)C1CCCCC1` it was over 20000 nM.
Consider `CCCCCCCCCCCCOC(=O)C(=O)N(O)C1CCCC1`, for which the figures for the Selectivity ratio in data set [7] and in [9] were 3 and 6, respectively. Moreover, the MIC90 worked out at 17.2 µM in [8], 14.1 µM in data set [10], 4.99 µM (≈ 1.7 µg/mL) in [6] and 2.97 µM (≈ 1.01 µg/mL) in data set [5].
Consider `CC(C)CNC(=O)C(=O)O`, for which the Ki in data set [1] was over 20000 nM.
Consider `CCOC(=O)C(=O)N(O)C1CCN(C(=O)OC(C)(C)C)CC1`, for which, in [1], the Ki was over 20000 nM.
Same read-out and setting: in the case of `CCOC(=O)C(=O)N(O)C1CCNCC1` it was 3080 nM.
For `O=C(O)CC(=O)N(O)C1CCCC1`, the Ki in [1] is over 20000 nM.
Same read-out and setting: in the case of `CCOC(=O)C(=O)N(CC)CC` it was over 20000 nM.
Consider `COC(=O)CC(=O)N(O)C1CCCC1`, for which, in data set [1], the Ki is over 20000 nM.
As to `O=C(O)C(=O)NCc1ccccc1`, in [1], the Ki was over 20000 nM.
For `CCCCCCOC(=O)C(=O)N(O)C1CCCC1`, the MIC90 in [6] was over 30 µM.
Turning to `CCCCCCCCOC(=O)C(=O)N(O)C1CCCC1`, the Selectivity ratio in data set [7] is 3; in data set [9], 6. For the same molecule, the MIC90 was 18.9 µM in data set [8], 24.9 µM in data set [10], 6.34 µM (≈ 1.81 µg/mL) in [6] and 2.32 µM (≈ 0.662 µg/mL) in data set [5].
